High-throughput results from PubChem BioAssay.
GPR7 antag: human neuropeptides B/W receptor 1 antagonism. P48145. GPR7-expressing cells, fluorescence antagonist assay. inhibition, % at 4.4 µM. actives 1.1% (n = 290,000); in the data active = inhibition above about 16%, passing the limit was not always enough;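 also: cells stimulated with the agonist NPW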
OX1R antag-1: human HCRTR1 antagonism; O43613; CHO/OX1R cells, Fluo-8 calcium fluorescence, orexin A; inhibition, % at 5 µM; actives 0.43% (n = 330,000); AID 434989;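 active = inhibition above its plate's threshold, mean inhibition of all tested compounds on the plate plus 3 SD, cut at about 37% in these data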
Target sequence (O43613 whole entry, looked up): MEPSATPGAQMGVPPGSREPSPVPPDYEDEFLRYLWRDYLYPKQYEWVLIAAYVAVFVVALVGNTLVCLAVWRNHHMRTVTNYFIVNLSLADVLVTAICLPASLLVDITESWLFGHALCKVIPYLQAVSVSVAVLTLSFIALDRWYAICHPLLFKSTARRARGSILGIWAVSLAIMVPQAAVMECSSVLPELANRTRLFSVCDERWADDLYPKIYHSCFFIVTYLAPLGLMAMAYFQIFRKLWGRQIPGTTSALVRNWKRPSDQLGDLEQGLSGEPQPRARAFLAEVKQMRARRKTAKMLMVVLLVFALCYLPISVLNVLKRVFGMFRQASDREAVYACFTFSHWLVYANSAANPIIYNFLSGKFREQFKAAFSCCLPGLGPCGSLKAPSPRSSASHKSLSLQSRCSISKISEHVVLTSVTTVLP
TAAR1 antag: human TAAR1 antagonism; AID 624466; CHO RD-HGA16 TAAR1, Fluo-8 calcium fluorescence, antagonist; Q96RJ0; inhibition, % at 3 µM; actives 1.5% (n = 360,000);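 active = inhibition above a per-plate cutoff, the mean inhibition of test compounds on that plate plus 3 SD, cut at about 49% in these data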
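System: CHO RD-HGA16 cells bearing hTAAR1. Reagent: EC80 β-phenethylamine stimulus. Schedule: seeding 17-24 h prior, 75-min 37 °C, 30-min RT dye loading. Signal: Fluo-8 intracellular calcium dye fluorescence, real-time kinetic reads. Read-out: % inhibition from peak post-agonist over basal fluorescence ratio. Benchmarks: vehicle wells and EC80 agonist wells. Replicates: n of 1.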
TAAR1 ag: agonists of human TAAR1; CHO RD-HGA16 TAAR1, Fluo-8 calcium fluorescence; vehicle wells 0%, saturating PEA agonist 100%; Q96RJ0; actives 0.99% (n = 360,000); activation, % at 3 µM; AID 624467;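 active = activation above the mean activation of all test compounds in the run plus 3 SD, cut at about 38% in these data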
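Benchmarks: low control DMSO, high control PEA (EC100); System: CHO RD-HGA16 cells carrying human TAAR1 plus Gα16; Detection: Fluo-8 fluorescence, 5 s baseline then 140 s kinetic read; Schedule: 17-24 h plating, Fluo-8 75 min 37 °C, 30 min RT; Read-out basis: % activation from peak over basal fluorescence ratio, DMSO-to-PEA scaled.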
CHO parental Ca: counter-screen for OX1R antagonists: effect in parental CHO cells; parental CHO-K1, ATP-induced calcium, Fluo-8 fluorescence; inhibition, % at 5.6 µM; actives 0.63% (n = 330,000); AID 463079;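 active = inhibition above that plate's mean sample inhibition plus 3 SD, cut at about 26% in these data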
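Assay system: untransfected parental CHO cell line. Also added: ATP agonist challenge. Dosing: one dose, 5.6 µM nominal. Measured by: Fluo-8 fluorescence. Read-out: % inhibition. Benchmarks: ATP wells versus no-ATP DMSO wells. Repeats: no replicates.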
OX1R antag-2: blocks the human orexin 1 receptor; O43613; OX1R-expressing cells, FRET antagonist read-out; inhibition, % at 6.6 µM; actives 1.8% (n = 330,000); AID 485270; in the data active = inhibition mostly above about 38%, no sharp cut-off; inactive = mostly below about 40%
GPR7 antag cf: human GPR7 antagonism, confirmation assay; shares compounds with GPR7 antag; GPR7-expressing cells, calcium fluorescence antagonist mode; inhibition, % at 4.4 µM; actives 52% (n = 2,400); AID 1952; in the data active = inhibition above about 24%;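 also: stimulated with the GPR7 agonist NPW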
MCHR1 antag: antagonizes human MCHR1, a GPR7 antagonist counter-screen. inhibition, % at 4.4 µM. actives 62% (n = 2,400). shares compounds with GPR7 antag. AID 2148. MCHR1-expressing cells, fluorescence antagonist assay; in the data active = inhibition above about 22%
OX1R Ca confirm: OX1R (human) antagonism, confirmed; shares compounds with OX1R antag-1; CHO/OX1R cells, orexin A calcium Fluo-8 fluorescence; inhibition, % at 5 µM; actives 38% (n = 1,100); AID 492963; in the data active = inhibition above about 29%
CHO Ca triplic: counter-screen for OX1R antagonists: effect in parental CHO cells | shares compounds with OX1R antag-1 | parental CHO-K1, ATP-induced calcium, Fluo-8 fluorescence | inhibition, % at 5.6 µM | actives 9.3% (n = 1,100);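 active = inhibition above a per-plate limit, the mean inhibition of that plate's test compounds plus 3 SD, cut at about 25% in these data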
Numbers stand for hits; - = inactive; . = no result given. Hits are enriched below; roughly 4.6% of the tested compounds scored in any of these assays.

SMILES	GPR7 antag	OX1R antag-1	TAAR1 antag	TAAR1 ag	CHO parental Ca	OX1R antag-2	GPR7 antag cf	MCHR1 antag	others
COC(=O)C1=C(c2ccccc2OCc2ccccc2)C[C@@H]2CC[C@H]1N2C(=O)NCc1cccc(C(F)(F)F)c1	.	61	-	-	-	-	.	.	OX1R Ca confirm=-;CHO Ca triplic=-
O=C(Nc1ccc(Cl)cc1)OC1CN2CCC1CC2 (configuration not stated)	-	-	-	-	-	-	.	.
OC(CNC1CCCCCCC1)c1ccccc1 (configuration not stated)	22	-	.	.	-	-	-	-
O=C(Nc1cccc(Cl)c1)OC1CN2CCC1CC2 (configuration not stated)	22	-	-	-	46	-	53	58
NC12CN3CN(CN(C3)C1)C2 (tested in a mixture with another compound)	-	-	-	-	-	-	.	.
N=C(N)c1c(O)n(C2CCCCC2)c(=O)n(C2CCCCC2)c1=O	-	-	-	46	61	-	.	.
O=C1NC(=O)C(CCc2ccncc2)(Cc2ccc3c(c2)OCO3)C(=O)N1CCc1ccccc1 (configuration not stated)	-	-	49	-	-	-	.	.
OC1(c2ccc(F)cc2)CC2CCC(C1)N2Cc1nnnn1C1CCCCC1 (configuration not stated)	33	-	-	-	-	-	26	-
CCc1nn2c(=O)c(F)c(N3CCNCC3)nc2s1	.	.	-	-	.	.	.	.
Cc1nc2ccccc2c(=O)n1-c1cc([N+](=O)[O-])cc([N+](=O)[O-])c1	-	-	-	-	-	74	.	.
O=C1CC23c4ccccc4N4C(=O)CC5OCC=C6CN1C2CC6C5C43 (configuration not stated)	.	.	-	-	.	.	.	.
O=c1[nH]c(=S)[nH]c(O)c1N=Nc1cc(S(=O)(=O)Nc2ccc(Cl)cc2)ccc1Cl	.	-	-	-	-	-	.	.
CCCC(C)C1(CC)C(=O)NC(=Nc2ccc(OC)cc2)NC1=O (configuration not stated)	-	-	-	-	-	-	.	.
O=[N+]([O-])c1ccc(N2CCCCCC2)c2nonc12	41	102	66	162	93	103	51	61
NCCc1ccc(OCc2ccccc2)c(OCc2ccccc2)c1	.	-	-	55	-	-	.	.
CC[C@]12CCN(CC3(O)CC3)[C@H](Cc3ccc(O)cc31)C2(C)C	.	.	-	-	.	.	.	.
O=C(NCCN1CCC2(CC1)C(=O)NCN2c1ccccc1)c1cccnc1Cl	.	.	-	-	.	.	.	.
O=C(c1cc2cc(Br)ccc2[nH]1)N1CCC2(CC1)OCCO2	-	-	-	-	-	-	.	.
CN(C)C1=NC(N(C)C)=NP(N(C)C)(N(C)C)=N1	-	-	-	-	-	-	.	.
CN(C)c1ccc(-[n+]2c(-c3ccccc3)cc(-c3ccccc3)cc2-c2ccccc2)cc1	59	.	-	-	.	.	79	78
CCOc1ccc(Cl)cc1CNCCc1ccccc1F	33	-	-	-	-	-	49	37
COC(=O)c1ccccc1N=Cc1c(O)[nH]c(=S)[nH]c1=O	-	-	-	-	-	-	.	.
CCC(=NCCO)c1c(O)n(C2CCCCC2)c(=O)[nH]c1=O	-	-	-	-	-	-	.	.
CC(C)CCNC(=O)c1cc(C(=O)c2cc(Br)ccc2O)cn(CCC(C)C)c1=O	-	-	-	-	-	-	.	.
Cc1ccc(C)c(NC(=O)CSc2nnc([C@@H](N)Cc3c[nH]c4ccccc34)o2)c1	.	-	-	-	-	-	.	.
SMILES	GPR7 antag	OX1R antag-1	TAAR1 antag	TAAR1 ag	CHO parental Ca	OX1R antag-2	GPR7 antag cf	MCHR1 antag	others
O=c1[nH]c(O)c(N=Nc2ccc3c(c2)OCCO3)c(=O)[nH]1	-	-	-	-	-	64	.	.
O=C(COc1ccc(Cl)cc1)N1CCN(C/C=C/c2ccccc2)CC1	-	-	-	-	-	-	.	.
Cc1occc1C(=O)N1CCC2(CC1)OCCO2	33	-	-	-	-	-	-	-
CCCCCSc1cc(O)c(C(CNC)C(C)C)cc1OC (configuration not stated)	29	-	-	-	-	-	42	37
COC(=O)C1=C(c2cc3ccccc3o2)C[C@@H]2CC[C@H]1N2C(=O)NCc1ccc(F)cc1	.	-	-	-	-	-	.	.
O=C(O)C(Br)Br	.	.	-	-	.	.	.	.
COc1c(OP2(=S)OCC(C)(C)CO2)cnn(C2CCCCC2)c1=O	.	.	-	-	.	.	.	.
Cc1cccc(C)c1-n1nnnc1C(C1CC1)N1CCC2(CC1)C(=O)NCN2c1ccccc1 (configuration not stated)	.	.	50	-	.	.	.	.
c1ccc(-c2cc(-c3ccccc3)[n+](-c3ccccc3)c(-c3ccccc3)c2)cc1	97	84	72	-	84	-	93	87
OC12CCCCC1C(c1ccccc1)NCC2 (configuration not stated)	23	-	-	-	-	-	-	-
CC/C(=C\C=C\[C@@H]1C=C[C@@H]2CCC[C@H]2[C@@H]1C(=O)c1ccc[nH]1)[C@@H]1O[C@@H]([C@@H](C)C(=O)O)CC[C@@H]1C	-	-	.	.	48	-	.	.
CN1CCN(Cc2c(F)cccc2Cl)CC1	-	.	-	-	.	.	.	.
O=[N+]([O-])c1[nH]cnc1Br	.	.	-	-	.	.	.	.
COc1cc(CNCCc2c[nH]c3ccccc23)cc(OC)c1	38	-	-	-	-	-	-	31
COC(=O)CCCCC1SCC(NC(=O)c2ccccc2)C1Cl (configuration not stated)	-	-	-	-	-	-	.	.
Cc1cccc(C)c1-n1nnnc1C(c1ccccc1)N1CCC2(CC1)C(=O)NCN2c1ccccc1 (configuration not stated)	.	.	-	-	.	.	.	.
CCCCn1c(=O)c(C(=O)Nc2ccccc2F)c(O)c2ccccc21	96	-	-	-	-	-	-	-
CSc1ccc(C(=O)C(C)(C)N2CCOCC2)cc1	-	-	-	-	-	-	.	.
O=S(=O)(c1ccc(Cl)cc1)c1ccc(Cl)cc1	.	-	-	-	-	-	.	.
